In ChEMBL document CHEMBL4823321, “Improving the Adjuvanticity of Small Molecule Immune Potentiators Using Covalently Linked NF-κB Modulators” (ACS Med Chem Lett, 2021):
The source made the active and inactive calls. The rule behind the calls is not given here.

How the values were obtained:
[1] = test system: RAW264.7; test: Antioxidant activity in mouse RAW264.7 cells assessed as reduction in intracellular ROS level measured after 16 hrs by CM-H2DCFDA based flow cytometry analysis relative to TLR7/8 SMIP; assay type: functional
Procedure, shortened: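 RAW macrophages incubated with compounds for 16 h, then loaded with CM-H2DCFDA; intracellular ROS fluorescence quantified by flow cytometry.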

[2] = Systemic toxicity in C57BL/6 mouse assessed as increase in serum TNF-alpha level administered intramuscularly in presence of ovalbumin measured after 1 hr; settings: in vivo, im
Procedure, shortened: (§1)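 Mice vaccinated with ovalbumin admixed with adjuvant in PBS, i.m.; serum collected 1 h after injection for IL-6 and TNF-α; one-way ANOVA versus PBS control.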

[3] = Systemic toxicity in CT26 cells xenografted BALB/c mouse tumor model assessed as increase in serum IL-6 level at 20 nmol, IT and measured after 2 hrs; assay type: cell-based; settings: in vivo, other
Procedure, shortened: (§2)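 Subcutaneous CT-26 tumors established for 11 days, then compounds given by peritumoral injection; serum collected 2 h later for TNF-α and IL-6.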

[4] = test system: Mus musculus; test: Immuno-adjuvant activity in C57BL/6 mouse assessed as increase in levels of anti-OVA IgG administered intramuscularly on day 1 and as booster dose on day 14 in presence of ovalbumin and measured on day 28 by ELISA; assay type: functional, organism-based; settings: time 28.0 day
Procedure, shortened: (§3)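 Ovalbumin plus adjuvant in PBS given i.m., boosted on day 14; sera collected at sacrifice on day 28 and anti-OVA antibodies measured; one-way ANOVA versus PBS control.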

[5] = test system: BMDC; test: Modulator activity at NF-kappaB in C57BL/6 mouse BMDC cells assessed as increase in cell surface CD40 expression at 200 nM measured after 8 hrs by FACS analysis; assay type: cell-based; settings: filed as modulator
Procedure, shortened: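 Murine bone-marrow-derived dendritic cells incubated 8 h with compounds at 200 nM; cells stained for surface CD40 and quantified by flow cytometry.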

[6] = Toxicity in C57BL/6 mouse BMDC cells assessed as induction of inflammation by measuring increase in IL-6 secretion at 200 nM measured after 8 hrs by ELISA; assay type: cell-based; settings: 0.2 µM
Procedure, shortened: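 Murine bone-marrow-derived dendritic cells incubated 8 h with compounds at 200 nM; secreted IL-6 quantified by ELISA; triplicate; one-way ANOVA versus TLR7/8 SMIP.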

[7] = Systemic toxicity in CT26 cells xenografted BALB/c mouse tumor model assessed as reduction in lymphocyte count in peripheral blood at 20 nmol, IT and measured after 24 hrs by hematological analysis; assay type: cell-based; settings: in vivo, other
Procedure, shortened: (§4)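 Subcutaneous CT-26 tumors established for 11 days, then compounds given peritumorally; peripheral blood collected 24 h later for hematological analysis of white blood cell and lymphocyte counts.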

[8] = test system: RAW264.7; test: Inhibition of iNOS expression in mouse RAW264.7 cells at 500 nM incubated for 16 hrs by western blot analysis; assay type: functional, cell-based
[9] = test system: RAW264.7; test: Inhibition of NO production in mouse RAW264.7 cells at 500 nM incubated for 16 hrs by Griess reagent based analysis; assay type: functional, cell-based
Procedure, shortened: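 Nitrite measured with Griess reagent in supernatants of RAW macrophages incubated 16 h with 500 nM compounds; triplicate; one-way ANOVA versus TLR7/8 SMIP.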

[10] = Systemic toxicity in C57BL/6 mouse assessed as increase in serum IL-6 level administered intramuscularly in presence of ovalbumin measured after 1 hr; settings: in vivo, im; procedure, shortened: as §1
[11] = Systemic toxicity in CT26 cells xenografted BALB/c mouse tumor model assessed as reduction in white blood count in peripheral blood at 20 nmol, IT and measured after 24 hrs by hematological analysis; assay type: cell-based; settings: in vivo, other; procedure, shortened: as §4
[12] = test system: Mus musculus; test: Induction of T-cell immunity in C57BL/6 mouse splenocytes assessed as increase in CD3+CD8+ tetramer administered intramuscularly on day 1 and as booster dose on day 14 in presence of ovalbumin and SINFEKL MHC specific tetramer measured on day 28 by flow cytometric analysis; assay type: functional, cell-based; settings: time 28.0 day
[13] = test system: RAW264.7; test: Inhibition of COX-2 expression in mouse RAW264.7 cells at 500 nM incubated for 16 hrs by western blot analysis; assay type: functional, cell-based
Procedure, shortened: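 After 16 h with 500 nM compounds, RAW macrophages were lysed; proteins separated by SDS-PAGE, transferred to membrane and probed with anti-COX-2 antibody; triplicate.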

[14] = Systemic toxicity in CT26 cells xenografted BALB/c mouse tumor model assessed as increase in serum TNF-alpha level at 20 nmol, IT and measured after 2 hrs; assay type: cell-based; settings: in vivo, other; procedure, shortened: as §2
[15] = biological target: TLR7 and TLR8 (Mus musculus) (UniProt P58681+P58682); test: Agonist activity at TLR7/8 in mouse RAW-blue cells assessed as immune activation by measuring induction of NFkappaB activation at 500 nM measured after 24 hrs by quanti-blue SEAP reporter gene-based assay; assay type: cell-based; settings: filed as agonist
TLR7 and TLR8 (Mus musculus), sequence (P58681 whole entry, looked up): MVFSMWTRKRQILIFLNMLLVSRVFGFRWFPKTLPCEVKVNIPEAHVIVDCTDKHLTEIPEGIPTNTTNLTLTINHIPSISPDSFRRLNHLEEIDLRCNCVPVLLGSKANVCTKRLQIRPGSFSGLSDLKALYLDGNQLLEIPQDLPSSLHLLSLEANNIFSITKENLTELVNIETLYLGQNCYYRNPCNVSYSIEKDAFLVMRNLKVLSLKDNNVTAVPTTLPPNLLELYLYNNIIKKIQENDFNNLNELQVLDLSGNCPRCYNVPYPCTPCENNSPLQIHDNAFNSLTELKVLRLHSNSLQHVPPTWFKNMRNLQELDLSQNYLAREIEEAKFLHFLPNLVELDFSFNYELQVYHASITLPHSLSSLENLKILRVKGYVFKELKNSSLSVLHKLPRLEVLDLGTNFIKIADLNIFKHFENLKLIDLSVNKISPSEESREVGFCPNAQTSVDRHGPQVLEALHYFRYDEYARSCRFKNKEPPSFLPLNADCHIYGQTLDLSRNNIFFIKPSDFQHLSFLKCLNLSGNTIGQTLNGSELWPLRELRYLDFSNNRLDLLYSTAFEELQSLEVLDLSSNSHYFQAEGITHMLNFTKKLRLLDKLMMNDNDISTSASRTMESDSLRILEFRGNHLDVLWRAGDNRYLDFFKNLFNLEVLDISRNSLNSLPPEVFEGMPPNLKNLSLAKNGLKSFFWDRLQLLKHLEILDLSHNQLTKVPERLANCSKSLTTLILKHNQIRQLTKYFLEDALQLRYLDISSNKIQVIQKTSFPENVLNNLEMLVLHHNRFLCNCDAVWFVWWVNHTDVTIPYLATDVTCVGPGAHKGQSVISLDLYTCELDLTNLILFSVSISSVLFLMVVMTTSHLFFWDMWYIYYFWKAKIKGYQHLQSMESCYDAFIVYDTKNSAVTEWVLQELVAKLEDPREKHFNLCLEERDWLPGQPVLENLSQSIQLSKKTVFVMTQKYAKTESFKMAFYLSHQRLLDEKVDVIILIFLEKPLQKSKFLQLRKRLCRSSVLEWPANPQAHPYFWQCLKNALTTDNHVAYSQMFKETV
TLR7 and TLR8 (Mus musculus), sequence (P58682 whole entry, looked up): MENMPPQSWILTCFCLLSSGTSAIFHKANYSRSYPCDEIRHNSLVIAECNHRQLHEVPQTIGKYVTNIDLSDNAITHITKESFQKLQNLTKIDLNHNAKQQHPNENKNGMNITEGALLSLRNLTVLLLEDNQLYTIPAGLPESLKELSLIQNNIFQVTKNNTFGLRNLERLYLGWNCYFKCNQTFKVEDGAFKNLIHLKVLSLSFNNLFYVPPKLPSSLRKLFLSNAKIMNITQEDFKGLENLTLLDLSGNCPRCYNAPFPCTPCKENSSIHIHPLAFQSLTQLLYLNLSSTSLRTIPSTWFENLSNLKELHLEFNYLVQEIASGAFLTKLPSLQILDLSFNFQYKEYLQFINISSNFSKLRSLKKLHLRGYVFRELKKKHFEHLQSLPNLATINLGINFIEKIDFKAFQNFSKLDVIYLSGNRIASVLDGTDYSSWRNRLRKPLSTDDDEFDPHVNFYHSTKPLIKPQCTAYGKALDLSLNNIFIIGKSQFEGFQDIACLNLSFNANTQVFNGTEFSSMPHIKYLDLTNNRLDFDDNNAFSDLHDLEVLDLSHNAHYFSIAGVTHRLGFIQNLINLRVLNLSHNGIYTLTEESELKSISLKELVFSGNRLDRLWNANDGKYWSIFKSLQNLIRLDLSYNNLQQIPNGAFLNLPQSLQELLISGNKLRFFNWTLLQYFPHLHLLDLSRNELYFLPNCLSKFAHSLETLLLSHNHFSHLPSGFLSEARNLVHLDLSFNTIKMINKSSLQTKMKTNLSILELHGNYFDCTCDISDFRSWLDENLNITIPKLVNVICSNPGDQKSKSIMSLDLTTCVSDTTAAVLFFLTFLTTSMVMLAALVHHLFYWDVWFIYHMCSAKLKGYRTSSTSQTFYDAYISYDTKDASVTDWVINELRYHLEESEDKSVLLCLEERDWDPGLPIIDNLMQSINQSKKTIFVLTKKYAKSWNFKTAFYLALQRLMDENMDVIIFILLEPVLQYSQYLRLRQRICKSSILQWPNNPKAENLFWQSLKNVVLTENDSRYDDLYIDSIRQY
Procedure, shortened: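 RAW-Blue macrophages exposed to compounds at 500 nM for 24 h at 37 °C; NF-κB-driven reporter read-out; triplicate samples; one-way ANOVA against TLR7/8 SMIP.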

[16] = test system: Splenocyte; test: Induction of innate immunity in C57BL/6 mouse naive splenocyte assessed as increase in cell proliferation at 3 uM measured after 48 hrs by MTT assay; assay type: functional, tissue-based
Procedure, shortened: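 Naive splenocytes incubated 48 h with compounds to assess proliferation.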

[17] = test system: Mus musculus; test: Immuno-adjuvant activity in C57BL/6 mouse assessed as increase in levels of anti-OVA Ig (A+G+M) administered intramuscularly on day 1 and as booster dose on day 14 in presence of ovalbumin and measured on day 28 by ELISA; assay type: functional, organism-based; settings: time 28.0 day; procedure, shortened: as §3
[18] = test system: Mus musculus; test: Immuno-adjuvant activity in C57BL/6 mouse assessed as increase in levels of anti-OVA IgA administered intramuscularly on day 1 and as booster dose on day 14 in presence of ovalbumin and measured on day 28 by ELISA; assay type: functional, organism-based; settings: time 28.0 day
[19] = test system: CT26; test: Antitumor activity against mouse CT26 cells xenografted in BALB/c mouse assessed as survival rate at 20 nmol, IT administered on day 15,19 and 23 and measured on day 35; assay type: functional
Procedure, shortened: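 Subcutaneous CT-26 colon carcinoma in mice. Once tumors were established at day 11, […], compounds were given by peritumoral injection, then three more injections every 4 days. Tumor size was measured every alternate day. Animals were euthanized when a tumor reached 20 mm in any linear dimension. Kaplan–Meier survival was followed until day 35.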

In the case of `CCCCc1nc2c(N)nc3ccccc3c2n1Cc1ccc(CNC(=O)NCCc2ccc(O)c(O)c2)cc1`, the “inhibition (INH)” value [1] is reported as 50%, the Activity [2] is reported as “Non-Toxic” and the Activity [3] is reported as “Non-Toxic”. The Activity [4] was “Active”, the Activity [5] was “Active” and the Activity [6] was “Non-Toxic”. For the same compound, the Activity [7] was “Non-Toxic”, the inhibition [8] was “Active” and the inhibition [9] was “Active”. The Activity [10] was “Non-Toxic”, the Activity [11] was “Non-Toxic” and the Activity [12] was “inactive”. For the same compound, the inhibition [13] was “inactive”, the Activity [14] was “Non-Toxic” and the Activity [15] was “Active”. For the same compound, the Activity [16] was “Active” and the Activity [17] was “Active”.
With `CCCCCCCCCCCCCCCCCC(=O)NCCCCOn1c(CCCC)nc2c(N)nc3ccccc3c21` [TELRATOLIMOD] the Activity [3] was “Non-Toxic”, the Activity [7] was “Non-Toxic” and the Activity [11] was “Non-Toxic”. For the same compound, the Activity [14] was “Non-Toxic”.
In the case of `CCCCc1nc2c(N)nc3ccccc3c2n1Cc1ccc(CNC(=O)c2cc(-c3ccc(O)cc3)ccc2O)cc1`, the “inhibition (INH)” value [1] is reported as 50%, the Activity [3] is reported as “Non-Toxic” and the Activity [5] is reported as “Active”. For the same compound, the Activity [6] was “Toxic”, the Activity [7] was “Non-Toxic” and the inhibition [8] was “Active”. The inhibition [9] was “Active”, the inhibition [13] was “inactive” and the Activity [15] was “Active”. For the same compound, the Activity [16] was “Active”.
In the case of `CCCCc1nc2c(N)nc3ccccc3c2n1Cc1ccc(CNC(=O)c2cccc(-c3cccc(O)c3)c2)cc1`, the “inhibition (INH)” value [1] is reported as 50%, the Activity [2] is reported as “Non-Toxic” and the Activity [3] is reported as “Non-Toxic”. For the same compound, the Activity [5] was “Active”, the Activity [6] was “Non-Toxic” and the Activity [7] was “Non-Toxic”. For the same compound, the inhibition [8] was “Active”, the inhibition [9] was “Active” and the Activity [10] was “Non-Toxic”. The Activity [11] was “Non-Toxic”, the Activity [12] was “inactive” and the inhibition [13] was “inactive”. For the same compound, the Activity [14] was “Non-Toxic”, the Activity [15] was “Active” and the Activity [16] was “Active”.
With `CCOCc1nc2c(N)nc3ccccc3c2n1CC(C)(C)O` [RESIQUIMOD] the Activity [3] was “Toxic”, the Activity [7] was “Toxic” and the Activity [11] was “Toxic”. The Activity [14] was “Toxic”.
With `CCCCc1nc2c(N)nc3ccccc3c2n1Cc1ccc(CNC(=O)NCCCCCC(=O)NCc2ccc(O)c(OC)c2)cc1` the “inhibition (INH)” value [1] was 50%, the Activity [2] was “Non-Toxic” and the Activity [3] was “Non-Toxic”. For the same compound, the Activity [4] was “Active”, the Activity [5] was “Active” and the Activity [6] was “Non-Toxic”. The Activity [7] was “Non-Toxic”, the inhibition [8] was “Active” and the inhibition [9] was “Active”. For the same compound, the Activity [10] was “Non-Toxic”, the Activity [18] was “Active” and the Activity [11] was “Non-Toxic”. The Activity [12] was “inactive”, the inhibition [13] was “inactive” and the Activity [14] was “Non-Toxic”. The Activity [15] was “Active”, the Activity [16] was “Active” and the Activity [17] was “Active”. The Activity ([19]; time 35.0 day) was “Active”.
In the case of `CCCCc1nc2c(N)nc3ccccc3c2n1Cc1ccc(CNC(=O)c2ccc(-c3cccc(O)c3)cc2O)cc1`, the “inhibition (INH)” value [1] is reported as 50%, the Activity [3] is reported as “Non-Toxic” and the Activity [5] is reported as “Active”. For the same compound, the Activity [6] was “Toxic”, the Activity [7] was “Non-Toxic” and the inhibition [8] was “Active”. For the same compound, the inhibition [9] was “Active”, the Activity [11] was “Non-Toxic” and the inhibition [13] was “inactive”. For the same compound, the Activity [14] was “Non-Toxic”, the Activity [15] was “Active” and the Activity [16] was “Active”.
In the case of `CCCCc1nc2c(N)nc3ccccc3c2n1Cc1ccccc1`, the Activity [3] is reported as “Toxic”, the Activity [5] is reported as “Active” and the Activity [6] is reported as “Toxic”. For the same compound, the Activity [7] was “Toxic”, the Activity [11] was “Toxic” and the Activity [14] was “Toxic”. The Activity [15] was “Active” and the Activity [16] was “Active”.
In the case of `CCCCc1nc2c(N)nc3ccccc3c2n1Cc1ccc(CNC(=O)NCCCNC(=O)/C=C/c2ccc(O)c(OC)c2)cc1`, the “inhibition (INH)” value [1] is reported as 50%, the Activity [3] is reported as “Toxic” and the Activity [5] is reported as “Active”. The Activity [6] was “Non-Toxic”, the Activity [7] was “Toxic” and the inhibition [8] was “Active”. The inhibition [9] was “Active”, the Activity [11] was “Toxic” and the inhibition [13] was “inactive”. For the same compound, the Activity [14] was “Toxic”, the Activity [15] was “Active” and the Activity [16] was “Active”. The Survival ([19]; time 35 day) was 80%.
